Assay results reported in ChEMBL document CHEMBL4619781 (J Med Chem, 2020).
Active and inactive are the calls of the source. No cut-off for these calls is given here.

Legend:
[1] = test system: NCI-H226; assay: Cytotoxicity against human NCI-H226 cells assessed as reduction in cell viability measured after 72 hrs by CellTiter 96 aqueous one solution assay; type: functional, cell-based; conditions: NCI-H226, 72 h
Outline: (§1)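 Cells diluted to 5 × 10^4 cells/mL in RPMI 1640 or DMEM with 10% FBS, streptomycin and penicillin; plated and incubated 24 h at 37 °C, 5% CO2. Medium replaced, then serial dilutions added from DMSO at final 0–1000 nM for 72 h. Absorbance at 490 nm read after 30–60 min with reagent. Mean ± SD of three replicates; EC50 by curve fitting.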

[2] = test system: SF-295; assay: Cytotoxicity against human SF295 cells assessed as reduction in cell viability measured after 72 hrs by CellTiter 96 aqueous one solution assay; type: functional, cell-based; conditions: SF-295, 72 h; outline: as §1
[3] = test system: MDA-MB-231; assay: Cytotoxicity against human MDA-MB-231 cells assessed as reduction in cell viability measured after 72 hrs by CellTiter 96 aqueous one solution assay; type: functional, cell-based; conditions: MDA-MB-231, 72 h; outline: as §1
[4] = test system: DNA; assay: Induction of Escherichia coli plasmid pUC19 DNA cleavage assessed as increase in relaxation of supercoiled plasmid DNA measured after 24 hrs by SYBR green staining based gel electrophoresis; type: nucleic-acid assay
Outline: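 Supercoiled pUC19 (25 nM plasmid, […]) in Dulbecco's PBS pH 7.4 with 5% DMSO and varying compound concentrations, with or without 1 mM reduced glutathione, 37 °C for 24 h, in triplicate. Run on 1% agarose gel in TAE at 100 V for 1 h. Supercoiled (form I) band intensity normalized to DMSO controls.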

[5] = test system: SK-MEL-5; assay: Cytotoxicity against human SK-MEL-5 cells assessed as reduction in cell viability measured after 72 hrs by CellTiter 96 aqueous one solution assay; type: functional, cell-based; conditions: SK-MEL-5, 72 h; outline: as §1

SMILES	EC50 [1]	EC50 [2]	EC50 [3]	Activity [4]	EC50 [5]
COc1ccc2c(c1O)C(=O)c1c3c(cc(O)c1C2=O)[C@@]12O[C@@]1([C@@H](C)O)[C@H](C#C/C=C\C#C[C@H]2O)N3	4.2 nM	0.45 nM	1.1 nM	Active	0.74 nM
COC(=O)[C@H](O)[C@@](C)(O)[C@@]12O[C@]13c1cc(O)c4c(c1N[C@H]2C#C/C=C\C#C[C@H]3O)C(=O)c1c(ccc(OC)c1O)C4=O	32 nM	4 nM	5 nM	Active	2.8 nM
C#CCOc1ccc2c(c1O)C(=O)c1c3c(cc(O)c1C2=O)[C@@]12O[C@@]1([C@](C)(O)[C@@H](O)C(=O)OC)[C@H](C#C/C=C\C#C[C@H]2O)N3	26 nM	2.8 nM	3.7 nM	Active	2.8 nM
COC(=O)[C@H](O)[C@@](C)(O)[C@@]12O[C@]13c1cc(O)c4c(c1N[C@H]2C#C/C=C\C#C[C@H]3O)C(=O)c1cc(O)ccc1C4=O	75 nM	51 nM	37 nM	Active	36 nM
COC(=O)[C@H](O)[C@@](C)(O)[C@@]12O[C@]13c1cc(O)c4c(c1N[C@H]2C#C/C=C\C#C[C@H]3O)C(=O)c1c(ccc(OCC(C)=O)c1O)C4=O	3.7 nM	1.1 nM	0.9 nM	Active	0.8 nM
COC(=O)[C@H](O)[C@@](C)(O)[C@@]12O[C@]13c1cc(O)c4c(c1N[C@H]2C#C/C=C\C#C[C@H]3O)C(=O)c1c(ccc(O)c1O)C4=O	66 nM	45 nM	34 nM	Active	32 nM
COC(=O)[C@H](O)[C@@](C)(O)[C@@]12O[C@]13c1cc(O)c4c(c1N[C@H]2C#C/C=C\C#C[C@H]3O)C(=O)c1cc(OC)ccc1C4=O	68 nM	21 nM	14 nM	Active	19 nM
